Only a selection was taken, and hits are over-represented in it overall.
T cruzi growth-1: T. cruzi intracellular proliferation inhibitors, primary screen, cell-based, beta-gal Tulahuen parasites, NIH3T3 host, luminescence. T. cruzi beta-gal in NIH3T3, GalScreen luminescence, 90 h. inhibition, % at 8.34 µM. 5.9% of 77,000 active;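 active = mean inhibition above about 93%, with at least 55% of replicates each passing it, limit read from the data, passing the limit was not always enough; inconclusive = only one of those two conditions holds; inactive = neither condition holds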
KDM4C inh: inhibitors of GASC-1 (KDM4C) histone demethylase, primary screen, biochemical, single concentration HTS; 0.15% of 96,000 active; Lysine-specific demethylase 4C (Homo sapiens), Q9H3R0; inhibition, % at 12.5 µM; AID 720574, 2013; GST-KDM4C 2-372, H3K9me3 peptide, LANCE TR-FRET;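 active = mean replicate inhibition above about 25%, with at least 55% of replicates also reaching it, limit read from the data, passing the limit was not always enough; inconclusive = only one of those two conditions met; inactive = neither condition met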
Target sequence (Q9H3R0 2-372 limits assumed): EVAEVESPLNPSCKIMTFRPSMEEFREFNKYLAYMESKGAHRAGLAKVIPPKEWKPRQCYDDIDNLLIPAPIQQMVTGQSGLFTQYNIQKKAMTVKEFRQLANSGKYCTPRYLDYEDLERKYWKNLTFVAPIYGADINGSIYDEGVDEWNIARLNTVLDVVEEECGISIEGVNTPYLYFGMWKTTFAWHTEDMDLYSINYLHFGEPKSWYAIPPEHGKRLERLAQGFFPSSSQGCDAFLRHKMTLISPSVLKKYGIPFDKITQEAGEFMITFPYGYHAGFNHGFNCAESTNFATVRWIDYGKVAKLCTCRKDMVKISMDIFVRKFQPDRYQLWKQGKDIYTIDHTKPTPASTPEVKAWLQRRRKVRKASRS
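Material: N-terminal GST-fused human GASC-1 (KDM4C) fragment, residues 2-372. Input: 10 nM enzyme. Incubation: enzyme reaction 30 min, then detection 60 min, both room temperature. Doses: one test concentration per compound. Read-out basis: inhibition from TR-FRET ratio decrease. Detection: LANCE TR-FRET, excitation 340 nm, emissions 618 and 671 nm.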
IDH1 R132H inh: inhibitors of IDH1 R132H reductase, primary screen, biochemical, plate reader, single point. Isocitrate dehydrogenase [NADP] cytoplasmic (Homo sapiens), O75874. diaphorase/resazurin fluorescence, 60 min. 0.18% of 70,000 active. inhibition, % at 10 µM; in the data active = inhibition above about 34%; inconclusive = no clear call, values can overlap the other calls; inactive = below about 11%;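 also: 0% = DMSO and 100% = no enzyme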
T cruzi growth-2: T. cruzi intracellular proliferation inhibitors, confirmation, cell-based, NIH3T3 host, beta-gal parasite, luminescence, cherry-pick | shares compounds with T cruzi growth-1 | T. cruzi beta-gal in NIH3T3, GalScreen luminescence, 90 h | inhibition, % at 8.35 µM | 72% of 5,600 active;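 active = mean replicate inhibition above about 95% and at least 55% of replicates individually reaching it, limit read from the data; inconclusive = only one of the two criteria is met; inactive = neither criterion is met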
T cruzi growth-3: inhibitors of intracellular T. cruzi replication, confirmation, NIH3T3 host cells, beta-gal parasites, cherry-pick, set 2; shares compounds with T cruzi growth-1; T. cruzi beta-gal in NIH3T3, GalScreen luminescence, 90 h; inhibition, % at 2.09 µM; 21% of 5,600 active;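 active = mean inhibition above about 95%, with at least 55% of replicates also reaching it, limit read from the data; inconclusive = meets just one of the two conditions; inactive = meets neither condition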;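 also: plate controls were neutral control median for no effect and positive control median for full effect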
3T3 cytotox: cytotoxicity in mouse NIH/3T3 fibroblasts, confirmation, cytotoxicity control for T. cruzi proliferation inhibitor project, cell-based, cherry-pick, single point; shares compounds with T cruzi growth-1; NIH/3T3 viability, CellTiter-Glo ATP luminescence, 90 h; cytotoxicity (signal decrease), % at 8.35 µM; 14% of 5,600 active;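 active = mean signal decrease across replicates above about 35% based on untreated-well scatter, with enough replicates individually passing, limit read from the data; inconclusive = no rule stated though some were filed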;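 also: 0% = median of neutral control wells and 100% = median of positive control wells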
NIH3T3 tox 2: NIH/3T3 fibroblast cytotoxicity, confirmation, cytotoxicity control, cell-based, cherry-pick, single point, set 2; NIH/3T3 viability, CellTiter-Glo ATP luminescence, 90 h; inhibition, % at 24.9 µM; 56% of 5,600 active; AID 651744, 2012; shares compounds with T cruzi growth-1;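 active = mean loss of cell viability signal at or above a set limit, and enough replicates individually reaching it; inconclusive = meets only the mean limit or only the replicate share; inactive = meets neither condition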;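 also: 0% = median of neutral control wells and 100% = median of positive control wells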
Numbers without * were called inactive; ? = inconclusive; . = not tested or not shown.

SMILES | T cruzi growth-1 | KDM4C inh | IDH1 R132H inh | T cruzi growth-2 | T cruzi growth-3 | 3T3 cytotox | NIH3T3 tox 2
CC(C)C#Cc1ccc2c(c1)O[C@@H](CN(C)Cc1ccccn1)[C@H](C)CN([C@H](C)CO)S2(=O)=O | 76 | . | -4 | . | . | . | .
N#C[C@H]1[C@H](c2ccc(C3=CCCCC3)cc2)[C@@H](CO)N1C(=O)c1ccccn1 | 52 | -2 | . | . | . | . | .
C[C@H](O)C#Cc1ccc2c(c1)O[C@@H](CN(C)Cc1ccncc1)[C@H](C)CN([C@@H](C)CO)S2(=O)=O | 110* | -1 | 0 | 98* | 73 | 32 | 50*
C[C@@H]1CN([C@@H](C)CO)C(=O)c2cc(NC(=O)NC3CCCCC3)ccc2O[C@@H]1CN(C)CC1CCCCC1 | . | 1 | 1 | . | . | . | .
C[C@H]1CN([C@@H](C)CO)C(=O)c2cc(C#Cc3ccccn3)cnc2O[C@H]1CN(C)Cc1ccccc1 | 55 | 3 | 0 | . | . | . | .
CCCN(C)C[C@H]1Oc2cc(C#Cc3ccccc3OC)ccc2S(=O)(=O)N([C@H](C)CO)C[C@H]1C | 79 | -2 | -3 | . | . | . | .
O=C(Nc1cccc(F)c1)N[C@@H]1CC[C@@H](CCNS(=O)(=O)c2cccc(Cl)c2)O[C@@H]1CO | 121* | -2 | 0 | 56 | -9 | -27 | -5
CCCNC(=O)N1[C@H](CO)[C@H](c2ccc(C3=CCCC3)cc2)[C@@H]1C#N | 27 | 3 | 0 | . | . | . | .
CC(C)NC(=O)N[C@@H]1CC[C@H](CCN)O[C@@H]1CO | 11 | -2 | 0 | . | . | . | .
Cc1ccc(S(=O)(=O)N(C)C[C@@H]2OCCCC[C@@H](C)Oc3ccc(NS(=O)(=O)c4ccc(F)cc4)cc3C(=O)N([C@H](C)CO)C[C@@H]2C)cc1 | 30 | -2 | . | . | . | . | .
CCc1c(C)[nH]n(-c2ccc(Oc3ccccc3)c(S(=O)(=O)O)c2)c1=O | . | . | 1 | . | . | . | .
O=C(CN1CCOCC1)N1CCCCN2[C@H](CO)[C@H](c3ccc(-c4ccccc4F)cc3)[C@@H]2C1 | 85 | 0 | . | . | . | . | .
C[C@H]1CCCCO[C@@H](CN(C)S(=O)(=O)c2ccccc2)[C@@H](C)CN([C@@H](C)CO)C(=O)c2cc(NS(=O)(=O)c3ccc(F)cc3)ccc2O1 | 101* | -1 | 1 | 107* | 64 | -5 | 12
N#C[C@@H]1[C@H](c2ccc(C3=CCCCC3)cc2)[C@H](CO)N1C(=O)Nc1ccccc1F | 102* | -3 | . | 110* | 59 | -5 | 15
Cc1ccccc1-c1ccc2c(c1)O[C@H](CN(C)C(=O)Nc1ccc(F)cc1)[C@H](C)CN([C@H](C)CO)S2(=O)=O | . | -4 | 0 | . | . | . | .
COc1ccc2c3c(n(C)c2c1)[C@H](CO)N(C(=O)NC1CCCC1)CC31CN(C)C1 | . | -1 | . | . | . | . | .
Cc1noc(C)c1S(=O)(=O)Nc1ccc2c(c1)C(=O)N([C@@H](C)CO)C[C@H](C)[C@H](CN(C)Cc1ccc(C(F)(F)F)cc1)OCCCC[C@H](C)O2 | 100* | 1 | . | 96* | 67 | 15 | 105*
CS(=O)(=O)N1[C@H](C#N)[C@H](c2ccc(C#Cc3cccc(F)c3)cc2)[C@H]1CO | ? | -3 | . | ? | 83 | 0 | 32*
C[C@H]1CN([C@@H](C)CO)C(=O)Cc2cc(NS(C)(=O)=O)ccc2O[C@@H]1CN(C)C(=O)Nc1cccc2ccccc12 | 6 | 2 | 0 | . | . | . | .
CN(C)C(=O)C[C@@H]1C[C@@H]2c3cc(NS(C)(=O)=O)ccc3O[C@@H]2[C@@H](CO)O1 | -19 | 1 | 1 | . | . | . | .

High-throughput results: PubChem, Broad Institute
